The source made the active and inactive calls. The rule behind the calls is not given here.
How the values were obtained:
[1] = biological target: Phosphorylase b kinase gamma catalytic chain, skeletal muscle/heart isoform (Homo sapiens) (UniProt Q16816); test: Inhibition of PHKG1 assessed as residual activity at 10 uM relative to control
[2] = biological target: T1, Serine/threonine-protein kinase STK11 (Homo sapiens) (UniProt Q15831); test: Inhibition of LKB1 assessed as residual activity at 10 uM relative to control
T1 sequence (whole entry): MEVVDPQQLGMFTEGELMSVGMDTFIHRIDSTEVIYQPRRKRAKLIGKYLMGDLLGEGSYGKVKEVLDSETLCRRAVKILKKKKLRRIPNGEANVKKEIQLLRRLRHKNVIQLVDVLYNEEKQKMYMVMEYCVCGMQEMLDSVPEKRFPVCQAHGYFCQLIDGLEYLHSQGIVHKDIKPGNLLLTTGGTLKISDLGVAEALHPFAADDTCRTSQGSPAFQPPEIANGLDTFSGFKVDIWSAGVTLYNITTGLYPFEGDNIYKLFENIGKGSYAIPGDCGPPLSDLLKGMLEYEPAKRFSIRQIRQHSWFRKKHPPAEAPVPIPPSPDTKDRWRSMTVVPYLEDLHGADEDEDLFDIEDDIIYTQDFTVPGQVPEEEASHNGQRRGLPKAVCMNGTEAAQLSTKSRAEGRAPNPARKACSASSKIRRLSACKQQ

[3] = biological target: Receptor-interacting serine/threonine-protein kinase 2 (Homo sapiens) (UniProt O43353); test: Inhibition of RIPK2 assessed as residual activity at 1 uM
[4] = biological target: Ephrin type-A receptor 7 (Homo sapiens) (UniProt Q15375); test: Inhibition of EPHA7 assessed as residual activity at 10 uM relative to control
Outline: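 Competition kinase-binding assay (KINOMEscan) across a non-redundant panel of 329 kinases beyond the radiometric panel; residual binding expressed relative to control.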

[5] = biological target: Serine/threonine-protein kinase MRCK beta (Homo sapiens) (UniProt Q9Y5S2); test: Inhibition of MRCKB assessed as residual activity at 10 uM relative to control
[6] = biological target: Interleukin-1 receptor-associated kinase 4 (Homo sapiens) (UniProt Q9NWZ3); test: Inhibition of IRAK4 assessed as residual activity at 10 uM relative to control
[7] = biological target: Activin receptor type-1B (Homo sapiens) (UniProt P36896); test: Inhibition of ACVR1B assessed as residual activity at 10 uM relative to control
[8] = biological target: Homeodomain-interacting protein kinase 3 (Homo sapiens) (UniProt Q9H422); test: Inhibition of HIPK3 assessed as residual activity at 10 uM relative to control
[9] = biological target: T1, Serine/threonine-protein kinase STK11 (Homo sapiens); test: Inhibition of LKB1 assessed as residual activity at 10 uM
[10] = biological target: Bone morphogenetic protein receptor type-1A (Homo sapiens) (UniProt P36894); test: Inhibition of BMPR1A assessed as residual activity at 10 uM relative to control
[11] = biological target: Mitogen-activated protein kinase 11 (Homo sapiens) (UniProt Q15759); test: Inhibition of p38-beta assessed as residual activity at 10 uM relative to control
[12] = biological target: T2, NUAK family SNF1-like kinase 1 (Homo sapiens) (UniProt O60285); test: Inhibition of NUAK1 assessed as residual activity at 10 uM
T2 sequence (whole entry): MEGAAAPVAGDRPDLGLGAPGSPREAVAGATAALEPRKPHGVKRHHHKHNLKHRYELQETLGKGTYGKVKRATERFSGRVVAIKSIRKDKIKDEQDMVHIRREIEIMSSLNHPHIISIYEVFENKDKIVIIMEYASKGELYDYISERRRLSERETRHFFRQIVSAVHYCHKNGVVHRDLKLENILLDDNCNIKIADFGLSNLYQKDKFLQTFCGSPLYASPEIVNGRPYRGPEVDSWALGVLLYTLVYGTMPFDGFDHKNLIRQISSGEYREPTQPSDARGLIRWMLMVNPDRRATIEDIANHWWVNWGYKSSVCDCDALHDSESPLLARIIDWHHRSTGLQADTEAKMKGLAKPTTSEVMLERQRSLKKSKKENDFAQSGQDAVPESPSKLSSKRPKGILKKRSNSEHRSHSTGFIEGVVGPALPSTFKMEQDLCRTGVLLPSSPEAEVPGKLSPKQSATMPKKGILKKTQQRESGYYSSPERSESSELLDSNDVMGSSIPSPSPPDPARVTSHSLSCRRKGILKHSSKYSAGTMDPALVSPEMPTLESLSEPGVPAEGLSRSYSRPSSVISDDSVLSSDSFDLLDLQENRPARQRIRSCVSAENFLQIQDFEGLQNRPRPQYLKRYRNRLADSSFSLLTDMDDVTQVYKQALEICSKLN

[13] = biological target: Leucine-rich repeat serine/threonine-protein kinase 2 (Homo sapiens) (UniProt Q5S007); settings: 0.01 to 1 uM
[14] = biological target: Serine/threonine-protein kinase Nek6 (Homo sapiens) (UniProt Q9HC98); test: Inhibition of NEK6 assessed as residual activity at 10 uM
[15] = biological target: Rho-associated protein kinase 1 (Homo sapiens) (UniProt Q13464); test: Inhibition of ROCK1 assessed as residual activity at 10 uM relative to control
[16] = biological target: Tyrosine-protein kinase SYK (Homo sapiens) (UniProt P43405); test: Inhibition of SYK assessed as residual activity at 10 uM
[17] = biological target: Platelet-derived growth factor receptor beta (Homo sapiens) (UniProt P09619); test: Inhibition of PDGFRB assessed as residual activity at 10 uM relative to control
[18] = biological target: Protein-tyrosine kinase 6 (Homo sapiens) (UniProt Q13882); test: Inhibition of BRK assessed as residual activity at 1 uM
Outline: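 Radioactivity-based enzymatic assay against a panel of 131 kinases (Dundee profiling). Activity remaining was measured with compound present at the stated concentration.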

[19] = biological target: TRAF2 and NCK-interacting protein kinase (Homo sapiens) (UniProt Q9UKE5); test: Inhibition of TNIK assessed as residual activity at 10 uM relative to control
Mus musculus = test: Inhibition of LRRK2 in mouse assessed as inhibition of Ser910 autophosphorylation in kidney at 100 mg/kg, ip by immunoblot method; format: functional, organism-based; parameters: dose 100 mg/kg
Brain = test: Volume of distribution at steady state in Swiss albino mouse […] at 1 mg/kg, iv; format: ADME, organism-based; parameters: dose 1 mg/kg, route intravenous; settings: in vivo
[20] = biological target: Serine/threonine-protein kinase PLK2 (Homo sapiens) (UniProt Q9NYY3); test: Inhibition of PLK2 assessed as residual activity at 10 uM relative to control
[21] = biological target: Leucine-rich repeat serine/threonine-protein kinase 2 (Mus musculus) (UniProt Q5S006); test: Inhibition of LRRK2 in Swiss mouse 3T3 cells assessed as inhibition of Ser935 autophosphorylation after 90 mins by immunoblot method; format: cell-based; settings: NIH3T3
[22] = biological target: Tyrosine-protein kinase BTK (Homo sapiens) (UniProt Q06187); test: Inhibition of BTK assessed as residual activity at 10 uM relative to control
[23] = biological target: Cyclin-dependent kinase 2 (Homo sapiens) (UniProt P24941); test: Inhibition of CDK2 assessed as residual activity at 10 uM relative to control

Chain of Activin receptor type-1B (Homo sapiens) (P36896 whole entry): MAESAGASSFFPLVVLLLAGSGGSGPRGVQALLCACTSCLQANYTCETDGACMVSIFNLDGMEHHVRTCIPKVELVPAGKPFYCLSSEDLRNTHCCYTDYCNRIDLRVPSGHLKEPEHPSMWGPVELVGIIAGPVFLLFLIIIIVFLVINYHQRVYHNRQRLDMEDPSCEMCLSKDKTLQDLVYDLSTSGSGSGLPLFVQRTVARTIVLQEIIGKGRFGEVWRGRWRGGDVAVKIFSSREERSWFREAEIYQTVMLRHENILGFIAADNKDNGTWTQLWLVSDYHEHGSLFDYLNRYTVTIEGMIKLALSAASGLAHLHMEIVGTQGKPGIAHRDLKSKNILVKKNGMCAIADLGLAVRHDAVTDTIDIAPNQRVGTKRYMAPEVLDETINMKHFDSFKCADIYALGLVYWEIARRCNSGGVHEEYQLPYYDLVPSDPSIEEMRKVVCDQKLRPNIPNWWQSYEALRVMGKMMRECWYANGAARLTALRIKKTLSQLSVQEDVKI
Chain of Serine/threonine-protein kinase MRCK beta (Homo sapiens) (Q9Y5S2 whole entry): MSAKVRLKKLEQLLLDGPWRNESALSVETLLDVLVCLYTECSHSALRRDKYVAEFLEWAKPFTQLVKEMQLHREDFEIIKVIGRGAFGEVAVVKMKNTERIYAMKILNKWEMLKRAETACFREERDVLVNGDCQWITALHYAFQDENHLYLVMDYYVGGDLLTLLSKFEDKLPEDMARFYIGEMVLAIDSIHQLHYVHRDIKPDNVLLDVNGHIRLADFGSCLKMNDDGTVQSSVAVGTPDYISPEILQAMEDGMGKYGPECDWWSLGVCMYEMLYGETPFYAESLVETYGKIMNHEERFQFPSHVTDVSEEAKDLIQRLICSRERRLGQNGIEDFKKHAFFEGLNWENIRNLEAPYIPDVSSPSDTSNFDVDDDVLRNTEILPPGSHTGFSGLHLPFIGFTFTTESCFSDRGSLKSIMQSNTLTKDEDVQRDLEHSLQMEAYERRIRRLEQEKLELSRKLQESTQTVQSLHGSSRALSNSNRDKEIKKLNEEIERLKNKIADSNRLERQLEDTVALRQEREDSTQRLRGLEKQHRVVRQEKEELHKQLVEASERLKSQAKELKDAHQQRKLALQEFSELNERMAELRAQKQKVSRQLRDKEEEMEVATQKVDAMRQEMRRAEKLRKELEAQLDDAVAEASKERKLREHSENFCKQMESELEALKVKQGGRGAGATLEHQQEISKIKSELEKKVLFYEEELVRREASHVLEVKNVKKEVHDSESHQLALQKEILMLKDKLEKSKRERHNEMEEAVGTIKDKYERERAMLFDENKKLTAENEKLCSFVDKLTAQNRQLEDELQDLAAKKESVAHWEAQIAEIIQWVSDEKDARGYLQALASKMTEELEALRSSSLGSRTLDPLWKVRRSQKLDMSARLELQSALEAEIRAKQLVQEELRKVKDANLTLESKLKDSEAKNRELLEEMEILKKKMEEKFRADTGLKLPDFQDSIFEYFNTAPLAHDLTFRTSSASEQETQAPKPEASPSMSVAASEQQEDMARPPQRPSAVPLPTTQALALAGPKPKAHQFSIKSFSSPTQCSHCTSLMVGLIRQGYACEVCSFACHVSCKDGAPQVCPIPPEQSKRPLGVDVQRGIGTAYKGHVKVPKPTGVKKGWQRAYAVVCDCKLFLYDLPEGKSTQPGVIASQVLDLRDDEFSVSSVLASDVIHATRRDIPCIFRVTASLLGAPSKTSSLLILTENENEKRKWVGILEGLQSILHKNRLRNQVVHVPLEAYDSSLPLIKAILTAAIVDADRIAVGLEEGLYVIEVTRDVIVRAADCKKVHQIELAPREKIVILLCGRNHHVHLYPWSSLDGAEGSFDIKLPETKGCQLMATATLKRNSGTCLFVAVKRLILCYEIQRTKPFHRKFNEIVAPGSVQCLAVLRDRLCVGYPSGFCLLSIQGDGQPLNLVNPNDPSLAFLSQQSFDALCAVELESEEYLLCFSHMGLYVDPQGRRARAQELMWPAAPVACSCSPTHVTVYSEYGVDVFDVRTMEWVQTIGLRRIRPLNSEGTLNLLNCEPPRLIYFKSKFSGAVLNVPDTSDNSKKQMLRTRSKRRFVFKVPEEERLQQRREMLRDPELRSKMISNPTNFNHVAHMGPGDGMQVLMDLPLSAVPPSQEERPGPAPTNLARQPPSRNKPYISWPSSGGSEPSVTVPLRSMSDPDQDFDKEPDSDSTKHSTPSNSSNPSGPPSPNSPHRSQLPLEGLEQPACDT
Chain of Ephrin type-A receptor 7 (Homo sapiens) (Q15375 28-998 limits assumed): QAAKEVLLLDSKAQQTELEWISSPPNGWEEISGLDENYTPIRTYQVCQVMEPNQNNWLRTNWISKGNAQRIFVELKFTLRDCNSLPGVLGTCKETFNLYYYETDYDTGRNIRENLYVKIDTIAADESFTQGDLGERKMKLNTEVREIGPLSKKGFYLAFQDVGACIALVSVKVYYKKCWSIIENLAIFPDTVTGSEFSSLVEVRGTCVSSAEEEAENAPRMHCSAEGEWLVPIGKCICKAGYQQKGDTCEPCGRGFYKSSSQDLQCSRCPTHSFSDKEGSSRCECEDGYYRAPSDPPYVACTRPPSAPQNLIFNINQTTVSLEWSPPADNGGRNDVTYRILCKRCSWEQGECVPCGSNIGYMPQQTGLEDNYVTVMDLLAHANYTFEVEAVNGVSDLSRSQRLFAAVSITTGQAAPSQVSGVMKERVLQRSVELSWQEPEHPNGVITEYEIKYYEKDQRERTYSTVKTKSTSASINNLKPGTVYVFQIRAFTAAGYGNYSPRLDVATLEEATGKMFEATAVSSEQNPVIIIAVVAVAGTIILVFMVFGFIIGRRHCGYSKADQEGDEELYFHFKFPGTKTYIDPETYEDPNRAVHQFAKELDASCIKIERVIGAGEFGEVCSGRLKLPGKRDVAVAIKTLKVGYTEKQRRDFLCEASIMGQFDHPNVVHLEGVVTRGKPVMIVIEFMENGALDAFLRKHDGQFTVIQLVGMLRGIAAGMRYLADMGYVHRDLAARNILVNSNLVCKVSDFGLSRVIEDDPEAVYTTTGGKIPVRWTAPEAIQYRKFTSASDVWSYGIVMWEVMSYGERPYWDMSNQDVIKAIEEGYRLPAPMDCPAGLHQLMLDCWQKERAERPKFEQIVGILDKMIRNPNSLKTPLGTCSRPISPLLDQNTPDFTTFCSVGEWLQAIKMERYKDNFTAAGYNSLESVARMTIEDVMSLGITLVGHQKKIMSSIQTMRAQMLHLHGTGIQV
Chain of Homeodomain-interacting protein kinase 3 (Homo sapiens) (Q9H422 whole entry, looked up): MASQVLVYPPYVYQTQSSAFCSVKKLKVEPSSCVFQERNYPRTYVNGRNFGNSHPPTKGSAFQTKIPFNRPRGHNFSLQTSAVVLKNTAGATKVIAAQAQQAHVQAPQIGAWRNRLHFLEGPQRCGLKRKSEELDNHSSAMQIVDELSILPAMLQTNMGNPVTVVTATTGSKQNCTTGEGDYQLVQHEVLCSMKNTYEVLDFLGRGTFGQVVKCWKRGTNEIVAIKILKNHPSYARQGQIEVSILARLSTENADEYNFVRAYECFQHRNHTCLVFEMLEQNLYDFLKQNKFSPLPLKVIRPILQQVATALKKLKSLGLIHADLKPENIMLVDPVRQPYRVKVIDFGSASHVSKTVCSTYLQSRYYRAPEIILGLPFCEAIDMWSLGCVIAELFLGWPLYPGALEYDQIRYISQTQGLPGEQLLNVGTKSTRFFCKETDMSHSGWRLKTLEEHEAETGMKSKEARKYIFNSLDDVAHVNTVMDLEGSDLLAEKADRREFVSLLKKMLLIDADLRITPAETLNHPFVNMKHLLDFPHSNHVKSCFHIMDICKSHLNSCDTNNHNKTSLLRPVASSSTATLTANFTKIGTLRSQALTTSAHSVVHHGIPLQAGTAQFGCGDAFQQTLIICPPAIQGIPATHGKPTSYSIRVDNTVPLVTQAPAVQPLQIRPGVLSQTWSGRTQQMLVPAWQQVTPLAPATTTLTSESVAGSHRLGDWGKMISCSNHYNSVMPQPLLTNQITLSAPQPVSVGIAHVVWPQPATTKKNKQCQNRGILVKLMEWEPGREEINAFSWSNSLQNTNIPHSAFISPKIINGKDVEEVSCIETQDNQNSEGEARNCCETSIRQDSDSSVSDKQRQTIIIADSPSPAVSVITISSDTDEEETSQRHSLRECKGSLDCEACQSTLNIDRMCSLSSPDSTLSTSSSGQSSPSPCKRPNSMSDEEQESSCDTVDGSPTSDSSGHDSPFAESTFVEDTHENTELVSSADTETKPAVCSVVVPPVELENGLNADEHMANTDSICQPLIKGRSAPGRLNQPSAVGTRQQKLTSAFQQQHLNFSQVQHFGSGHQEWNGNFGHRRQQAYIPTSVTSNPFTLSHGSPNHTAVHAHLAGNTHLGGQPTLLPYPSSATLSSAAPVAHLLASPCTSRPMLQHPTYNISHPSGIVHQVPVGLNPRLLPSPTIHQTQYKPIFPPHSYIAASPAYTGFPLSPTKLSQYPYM
Chain of Interleukin-1 receptor-associated kinase 4 (Homo sapiens) (Q9NWZ3 whole entry): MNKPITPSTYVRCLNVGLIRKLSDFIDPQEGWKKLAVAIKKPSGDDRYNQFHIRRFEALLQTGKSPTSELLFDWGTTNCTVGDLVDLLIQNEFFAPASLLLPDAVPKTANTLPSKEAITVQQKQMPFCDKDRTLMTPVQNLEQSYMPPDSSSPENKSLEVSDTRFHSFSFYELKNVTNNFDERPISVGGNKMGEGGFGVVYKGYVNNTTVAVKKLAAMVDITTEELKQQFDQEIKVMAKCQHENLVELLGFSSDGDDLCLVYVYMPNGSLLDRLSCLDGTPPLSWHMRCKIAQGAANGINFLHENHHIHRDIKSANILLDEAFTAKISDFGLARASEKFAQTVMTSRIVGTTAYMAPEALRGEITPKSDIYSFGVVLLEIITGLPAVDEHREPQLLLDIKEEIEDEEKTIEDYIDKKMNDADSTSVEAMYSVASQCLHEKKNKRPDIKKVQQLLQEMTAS

## O=C(Nc1cccnc1)c1cc(-c2ccnc(F)c2)ccc1OCc1ccccc1
[1]
  Activity: 80%
[2]
  Activity: 71%
[3]
  Activity: 59%
[4]
  Activity: 60%
[5]
  Activity: 59%
[6]
  Activity: 58%
[7]
  Activity: 43%
[8]
  Activity: 58%
[9]
  Activity: 105%
[10]
  Activity: 41%
[11]
  Activity: 74%
[12]
  Activity: 58%
[13]
  inhibition: Active
[14]
  Activity: 65%
[15]
  Activity: 38%
[16]
  Activity: 125%
[17]
  Activity: 52%
[18]
  Activity: 103%
[19]
  Activity: 74%
Mus musculus
  inhibition: Active
Brain
  Vdss: 1.6 L/kg
[20]
  Activity: 69%
[21]
  inhibition: Dose-dependent effect
[22]
  Activity: 64%
[23]
  Activity: 53%

Reference: ChEMBL document CHEMBL2203081 (Bioorg Med Chem Lett, 2012)
